Reference: ChEMBL document CHEMBL1156008, “Synthesis of novel isoluminol probes and their use in rapid bacterial assays” (Bioorg Med Chem Lett, 2009)
Calls of active or inactive are those of the source. The calls are words filed in the database; no cut-off is given here.

Experiments:
Lactococcus lactis [1] = assay: Binding affinity to Lactococcus lactis subsp. lactis C2 ATCC 11454 membrane surface measured after second washout with buffer by fluorescence assay; type: functional
Outline: (§1)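 L. lactis C2 grown 18 h at 27 °C in M17 (4% v/v inoculum). 200 µl culture, in triplicate, pelleted (9000g, 2 °C, 10 min); supernatant background subtracted. Pellet resuspended in peptide-isoluminol probe (DMF, diluted in pH 6.4 phosphate buffer, 0.01 M, 0.1 ionic strength) for 10 min at 27 °C. Fluorescence read at ex 360/em 430 nm, then repeated centrifugation/buffer washes; fraction retained calculated.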

Lactococcus lactis [2] = assay: Binding affinity to Lactococcus lactis subsp. lactis C2 ATCC 11454 membrane surface by fluorescence assay; type: functional; outline: as §1
Lactococcus lactis [3] = assay: Binding affinity to Lactococcus lactis subsp. lactis C2 ATCC 11454 membrane surface measured after first washout with buffer by fluorescence assay; type: functional; outline: as §1
Salmonella typhimurium [4] = assay: Binding affinity to Salmonella Typhimurium ATCC 14028 membrane surface measured after fourth washout with buffer by fluorescence assay; type: functional, organism-based; conditions: Salmonella enterica subsp. enterica serovar Typhimurium
Outline: (§2)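 Cell pellets were exposed to peptide-isoluminol probe in pH 6.4 phosphate buffer (0.01 M, 0.1 ionic strength). Probe remaining on cells was then tracked through repeated buffer wash cycles by fluorescence at ex 360/em 430 nm.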

Escherichia coli [5] = assay: Binding affinity to Escherichia coli ATCC 47076 membrane surface measured after fourth washout with buffer by fluorescence assay; type: functional, organism-based; outline: as §2
Staphylococcus aureus [6] = assay: Binding affinity to Staphylococcus aureus ATCC 25923 membrane surface by fluorescence assay; type: functional, organism-based; outline: as §2
Staphylococcus aureus [7] = assay: Binding affinity to Staphylococcus aureus ATCC 25923 membrane surface measured after second washout with buffer by fluorescence assay; type: functional, organism-based; outline: as §2
Escherichia coli [8] = assay: Binding affinity to Escherichia coli ATCC 47076 membrane surface measured after second washout with buffer by fluorescence assay; type: functional, organism-based; outline: as §2
Salmonella typhimurium [9] = assay: Binding affinity to Salmonella Typhimurium ATCC 14028 membrane surface by fluorescence assay; type: functional, organism-based; conditions: Salmonella enterica subsp. enterica serovar Typhimurium; outline: as §2
Salmonella typhimurium [10] = assay: Binding affinity to Salmonella Typhimurium ATCC 14028 membrane surface measured after second washout with buffer by fluorescence assay; type: functional, organism-based; conditions: Salmonella enterica subsp. enterica serovar Typhimurium; outline: as §2
Escherichia coli [11] = assay: Binding affinity to Escherichia coli ATCC 47076 membrane surface by fluorescence assay; type: functional, organism-based; outline: as §2

SMILES: CCN(CCCCCCNC(=O)COCC(=O)N[C@@H](CCCCN)C(=O)N[C@@H](CCCCN)C(=O)N[C@@H](CCCCN)C(=O)O)c1ccc2c(=O)[nH][nH]c(=O)c2c1
- Activity (Lactococcus lactis [1]): 10%
- Activity (Lactococcus lactis [2]): 34%
- Activity (Lactococcus lactis [3]): 23%
- Activity (Salmonella typhimurium [4]): Active
- Activity (Escherichia coli [5]): Active

SMILES: CCN(CCCCCCNC(=O)COCC(=O)NC(CCC(=O)O)C(=O)NC(CCC(=O)O)C(=O)O)c1ccc2c(=O)[nH][nH]c(=O)c2c1 (centres undefined)
- Activity (Staphylococcus aureus [6]): 15%
- Activity (Lactococcus lactis [1]): Active
- Activity (Staphylococcus aureus [7]): Active
- Activity (Lactococcus lactis [2]): 15%
- Activity (Escherichia coli [8]): Active
- Activity (Salmonella typhimurium [9]): 15%
- Activity (Lactococcus lactis [3]): Active
- Activity (Salmonella typhimurium [10]): Active
- Activity (Escherichia coli [11]): 15%
